SUMO HTRF inh – inhibitors of in vitro SUMOylation cascade, primary screen, biochemical, HTRF, uHTS; inhibition, % at 35 µM; HTRF SUMOylation assay, SAE1/SAE2 + UBC9; SUMO-conjugating enzyme UBC9 (Homo sapiens), P63279; 290,000 compounds, 0.36% hits; AID 2006, 2009; in the data active means inhibition above about 50%, passing the limit was not always enough
Target sequence (P63279 whole entry, looked up): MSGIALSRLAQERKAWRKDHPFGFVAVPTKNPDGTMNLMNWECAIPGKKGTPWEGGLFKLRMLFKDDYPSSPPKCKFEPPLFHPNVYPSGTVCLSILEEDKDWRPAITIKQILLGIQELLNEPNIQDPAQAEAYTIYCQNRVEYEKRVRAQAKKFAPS
Apaf1 inhib – inhibitors of human Apaf-1 apoptosome, primary screen, biochemical, DEVD-Rh110 fluorescence, uHTS | 330,000 compounds, 0.71% hits | reconstituted apoptosome caspase-3 activity | AID 489030, 2010 | Apoptotic protease-activating factor 1 (Homo sapiens), O14727 | inhibition, % at 20 µM; active means inhibition of at least 40% at 20 µM;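 further: plate controls were DMSO wells for no effect and DEVD-CHO caspase inhibitor wells for full effect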
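detection = Rh110 fluorescence intensity | test system = biochemical Apaf-1 apoptosome reconstitution | also added = cytochrome c and DEVD-Rh110 substrate | schedule = 30 min plus 50 min, RT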
JMJD2C inh – inhibitors of GASC-1 histone demethylase, primary screen, biochemical, fluorescence, DELFIA europium. AID 2099, 2009. Lysine-specific demethylase 4C (Homo sapiens), Q9H3R0. 330,000 compounds, 0.069% hits. GST-JMJD2C(1-420) H3K9me3 demethylation. inhibition, % at 2.35 µM;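 active means more than half of a compound's replicate wells show inhibition beyond 50%, single wells judged on their own value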;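 further: signal counts dimethyl H3K9 product captured on neutravidin plate; 0% = median of DMSO wells and 100% = 0.3 times that DMSO median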
PAD4 FP inh – human PAD4 inhibitors, primary screen, biochemical, fluorescence polarization, 1536-well format. recombinant PAD4, RCA probe fluorescence polarization. 330,000 compounds, 0.41% hits. inhibition, % at 6.36 µM. Protein-arginine deiminase type-4 (Homo sapiens), Q9UM07;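 active means percent inhibition above a cutoff equal to the mean of all tested compounds plus 3 SD, cut at about 15% in these data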;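 further: 0% = PAD4 with RCA probe and DMSO and 100% = probe without PAD4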
TDP2 inh – human TDP2 enzyme inhibitors, primary screen, biochemical, epi absorbance, recombinant enzyme | Tyrosyl-DNA phosphodiesterase 2 (Homo sapiens), O95551 | T5PNP hydrolysis, p-nitrophenol absorbance 415 nm | inhibition, % at 12.8 µM | 370,000 compounds, 0.34% hits | AID 720702, 2013;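 active means inhibition above the mean of all tested compounds plus 3 SD, set per campaign, cut at about 25% in these data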;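 further: 0% = DMSO with enzyme and 100% = buffer with substrate but no TDP2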
Target sequence (O95551 whole entry, looked up): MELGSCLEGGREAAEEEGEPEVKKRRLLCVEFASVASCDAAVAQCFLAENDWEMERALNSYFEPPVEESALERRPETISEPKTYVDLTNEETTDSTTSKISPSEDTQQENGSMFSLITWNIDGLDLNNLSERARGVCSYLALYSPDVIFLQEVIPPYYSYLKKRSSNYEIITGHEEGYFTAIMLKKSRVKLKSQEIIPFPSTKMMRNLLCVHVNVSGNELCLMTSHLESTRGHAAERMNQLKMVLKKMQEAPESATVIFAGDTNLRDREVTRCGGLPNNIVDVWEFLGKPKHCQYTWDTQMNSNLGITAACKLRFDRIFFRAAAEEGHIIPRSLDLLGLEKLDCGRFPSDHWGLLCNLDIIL
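Material: recombinant human TDP2; quantity: TDP2 enzyme at 120 nM final; medium: Tris-HCl pH 7.5 with MgCl2; compound: single concentration, 12.8 µM nominal, with 1% DMSO; incubation: 2 h enzyme incubation at 37 °C; signal: epi absorbance; measure: percent inhibition; benchmarks: high control without enzyme, low control DMSO plus TDP2; repeats: singlicate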
GSTO1 inh – inhibitors of recombinant GSTO1, primary screen, counter-screen for RBBP9 inhibitor project, biochemical, fluorescence polarization; Glutathione S-transferase omega-1 (Homo sapiens), P78417; activity-based probe fluorescence polarization; inhibition, % at 5.96 µM; 300,000 compounds, 1.1% hits; AID 1974, 2009;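 active means inhibition above the campaign mean inhibition plus 3 SD, cut at about 35% in these data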;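 further: 0% = GSTO1-1 with DMSO and 100% = wells lacking GSTO1-1 enzyme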
Apaf-1 inh conf2 – Apaf-1 inhibitors, single-dose retest, confirmation, biochemical, fluorescence, DEVD-Rh110, 20 µM | reconstituted apoptosome, caspase-3 DEVD-Rh110 fluorescence | inhibition, % at 20 µM | 1,800 compounds, 25% hits | shares compounds with Apaf1 inhib | AID 504614, 2011;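 active means mean inhibition of at least 40% at 20 µM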;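 further: plate controls were DMSO wells for no effect and DEVD-CHO caspase inhibitor control wells for full effect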
Rh110 quench – Rh110 fluorescence interference by putative Apaf-1 inhibitors, confirmation, artefact control for Apaf-1 inhibitor project, biochemical, 20 µM. shares compounds with Apaf1 inhib. quenched caspase reaction. activation (fluorescence interference), % at 20 µM. 1,800 tested, under 10 active. AID 504615, 2011;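 active means signal rise of 40% or more at 20 µM, treated as a fluorescence artifact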
Fluor interf inh – fluorescence interference of Apaf-1 inhibitor hits, dose response, artefact control for Apaf-1 inhibitor project. shares compounds with Apaf1 inhib. fluorescence interference counterscreen, Apaf-1 assay format. IC50, µM. 460 tested, under 10 active. AID 588538, 2011; call rule not given here
TDP2 confirm – human TDP2 enzyme inhibitors, retest, confirmation, biochemical, epi absorbance, recombinant enzyme. shares compounds with TDP2 inh. absorbance read-out. inhibition, % at 12.8 µM. 1,100 compounds, 22% hits; in the data active means inhibition above about 25%;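 further: 0% = vehicle with enzyme and 100% = no enzyme buffer only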
Active calls of the source: *; . = no result given. Rows were chosen to be rich in hits. Some 1.6% of all compounds tested hit in one or more screens of this group.

SMILES	SUMO HTRF inh	Apaf1 inhib	JMJD2C inh	PAD4 FP inh	TDP2 inh	GSTO1 inh	Apaf-1 inh conf2	Rh110 quench	TDP2 confirm	others
Nc1cccc2nsnc12	88*	68*	3	-11	60*	24	14	-5	5
COc1cc(NS(=O)(=O)c2ccc(NC(=S)NC(=O)/C=C/c3ccco3)cc2)ncn1	.	9	-37	.	36*	.	.	.	41*
C=CCN(Cc1ccc2c(c1)OCO2)C(C#CC1CC1)C(C)C (stereo not drawn)	.	.	.	.	-1	.	.	.	.
COc1cc(OC)c2c(-c3ccccc3)cc(=O)oc2c1C(CCN1CCOCC1)c1ccc2c(c1)OCO2 (stereo not drawn)	.	42*	.	-1	9	.	9	-2	.
OC(CNCC1CCCO1)Cn1c2ccc(Cl)cc2c2cc(Cl)ccc21 (stereo not drawn)	-8	43*	17	-3	-5	-10	14	9	.
O=C(C[n+]1ccccc1)N1CCCc2ccccc21	7	2	21	1	4	2	.	.	.
COc1ccc(-n2c(NC(=O)c3ccco3)c(C#N)c3nc4ccccc4nc32)cc1	86	96*	20	10	60*	19	93*	3	67*	Fluor interf inh=>100
CCOc1ccc(NC(=S)NC(=O)/C=C/c2ccco2)cc1	14	8	-6	1	3	5	.	.	.
Cc1cc(C)c(NC(=O)CSc2nnc(CN3CCOCC3)n2C)c(C)c1	0	1	-2	0	26*	8	.	.	9
C#CCNC(=O)C[C@H]1C[C@@]2(C(=O)OC)C(=C[C@H](C3CCCC3)O[C@@H]2C)N(Cc2ccc(Cl)cc2Cl)C1=O	.	.	.	.	-2	.	.	.	.
CCC(CO)Oc1cc(NCc2ccccc2OC)c2ncn(C(C)C)c2c1 (stereo not drawn)	.	61*	3	-5	18	.	33	-1	.
COc1cccc(/C=C2/Sc3ccc(C(=O)NCCN4CCCCCC4)cc3NC2=O)c1	8	40	9	-2	1	-76	32	4	.
O=C(COCc1ccccc1)N1CC[C@H]2[C@H](CCCN2Cc2cc(F)cc(F)c2)C1	.	.	.	.	-3	.	.	.	.
Cc1ccc(NC(=O)c2ncn(CC(=O)N[C@H](CO)Cc3c[nH]c4ccccc34)n2)cc1C	.	74*	.	2	8	.	7	11	.
CC(C)(C)c1ccc(-c2nnc(SCC(=O)Nc3ccc4cn[nH]c4c3)n2-c2ccc(Cl)cc2)cc1	.	.	.	.	-7	.	.	.	.
COc1ccc(C=Nn2c(-c3ccccc3F)n[nH]c2=S)cc1OCc1ccccc1	.	.	.	.	5	.	.	.	.
CN1CCN(c2nc(-c3ccccc3)nc(-c3ccccc3)c2C#N)CC1	-11	16	10	-6	6	-8	.	.	.
COc1ccc(C(=O)O[C@@H]2CCC[C@@]3(C(=O)N(Cc4ccccc4)c4ccccc43)[C@H]2NC(=O)CCc2ccccc2)cc1OC	.	.	.	.	7	.	.	.	.
Cc1cccc(/C=N/NC(=O)C(C)Nc2cccc3ccccc23)n1 (stereo not drawn)	72	91*	-3	3	67*	3	20	10	24
O=C(NCC(c1ccccc1)c1ccccc1)[C@H](Cc1ccccc1)NC1(C(=O)NC2CCCCC2)CCOCC1	.	.	.	.	-20	.	.	.	.
Cc1ccc(C(=O)N/C(=C\c2ccc(-c3ccccc3[N+](=O)[O-])o2)C(=O)NCCN(C)C)cc1	18	53*	50	-13	25*	25	33	2	19
COc1c(N2CCN[C@H](C)C2)c(F)cc2c(=O)c(C(=O)O)cn(C3CC3)c12	23	-10	-1	-3	.	2	.	.	.
CCC[C@H]1[C@@H](OC(=O)NCc2ccc(Cl)c(Cl)c2)CC[C@@]23CCCN2C(=O)CCC[C@@H]13	.	.	.	.	-6	.	.	.	.
FC(F)(F)c1ccc2nc(CNc3nc(N4CCOCC4)nc4c3ncn4-c3ccsc3)[nH]c2c1	.	.	.	.	-3	.	.	.	.
CCOC(=O)N1CCN(C2=C(NS(=O)(=O)c3ccccc3)C(=O)c3ccccc3C2=O)CC1	35	48*	3	-7	64*	12	24	0	11
SMILES	SUMO HTRF inh	Apaf1 inhib	JMJD2C inh	PAD4 FP inh	TDP2 inh	GSTO1 inh	Apaf-1 inh conf2	Rh110 quench	TDP2 confirm	others
Cc1ccc(-n2c(SCC(=O)Nc3ccccc3-c3ccccc3)nnc2-c2cnccn2)cc1	.	.	.	.	-15	.	.	.	.
COc1ccc(C(=O)N(C)[C@H]2C[C@H]3c4[nH]c5cccc(-c6ccccc6)c5c4CCN3C[C@H]2[C@H](C)O)cc1	.	.	.	.	-3	.	.	.	.
COC(=O)[C@]12C[C@H](CC(=O)NCC3CCCCC3)C(=O)N(Cc3ccco3)C1=C[C@H](COCc1ccccc1)O[C@@H]2C	.	.	.	.	3	.	.	.	.
COc1cc(O)c(NC(C)=O)c2nonc12	.	87*	-3	9	48*	7	23	8	24
Cc1[nH]n(-c2ccccc2)c(=S)c1C=NCCCN=Cc1c(C)[nH]n(-c2ccccc2)c1=S	2	63*	-4	4	6	-3	-8	1	.
COc1ccc(-c2ccc(C(c3c(C)[nH][nH]c3=O)c3c(C)[nH][nH]c3=O)o2)c([N+](=O)[O-])c1	96	75*	.	.	67*	.	19	-1	6
O=C1C(NS(=O)(=O)c2cccs2)=C(N2CCN(Cc3ccccc3)CC2)C(=O)c2ccccc21	19	51*	2	-15	40*	29	37	12	9
Cc1[nH][nH]c(=O)c1C(c1ccc(-c2ccc(C(=O)O)cc2)o1)c1c(C)[nH][nH]c1=O	.	.	.	.	60*	.	.	.	32*
Cc1ccc(NC2=C/C(=N/S(=O)(=O)c3cccs3)c3ccccc3C2=O)cc1	6	92*	3	11	36*	65*	95*	7	41*	Fluor interf inh=>100
NC(=O)C1CCN(C2=C(NS(=O)(=O)c3ccc(Br)cc3)C(=O)c3ccccc3C2=O)CC1	19	66*	5	-14	38*	35*	48*	14	9	Fluor interf inh=>100
COc1ccc(-c2nc(CCl)cs2)cc1OC	3	-4	-8	5	-9	28	.	.	.
Fc1ccc(Nc2cncc(-c3ccsc3)c2)cc1Cl	.	.	.	.	81*	.	.	.	52*

Compound activity from PubChem.
